SMILES strings stand for the structures. Calls of active or inactive are those of the source. No cut-off for these calls is given here.

Data set [1] in a line: Induction of H2S release in Tyrode buffer after 15 mins. It counts as physicochemical. The note with it: 0.25 h. Put shortly:
(§1)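 Incubation in Tyrode buffer, the medium used for functional tests, with or without rat aortic ring tissue. No L-cysteine or glutathione added. H2S recorded continuously by amperometry; concentration reported 15 min after addition. Mean with SEM.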

Data set [2] in a line: Induction of H2S release in PBS buffer 10x at pH 7.4 at 1 mM in presence of glutathione. The class given is physicochemical. The conditions noted are these: pH 7.4, 1000 µM. A digest of the protocol:
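Release measured amperometrically in assay buffer (pH 7.4, 35–37 °C), test agent 1 mM, with reduced glutathione added as the thiol. Continuous H2S–time curves recorded. Mean with SEM.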

Another data set has as its system Rattus norvegicus. The data set can be described thus: Reduction of systolic blood pressure in rat at 0.1 mg/kg, po (reference value: 102% +/- 1%). It counts as functional, Artery. Also noted: scale not given: the % may be the effect or the level left.
A further data set concerns Aorta. The experiment in a line: Inhibition of noradrenaline-induced vasoconstriction in Wistar rat endothelium-denuded thoracic aortic ring at 1 mM after 20 mins. It counts as functional, tissue-based. Put shortly: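 Endothelium-denuded rat aortic rings preincubated with test agent, NaHS or vehicle, then given cumulative noradrenaline. Contraction expressed as % of a prior response to 60 mM KCl.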

The nature of data set [3]: Activation of KATP channel in HASMC assessed as membrane hyperpolarization using DiBac4(3) dye by spectrofluorimetric analysis relative to LCRK. The note with it: Homo sapiens. A digest of the protocol: (§2)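 Cultured human aortic smooth muscle cells; membrane potential followed as change in relative fluorescence of a potential-sensitive dye. Test agent added at increasing concentrations up to 1 mM. Response expressed as % of maximal hyperpolarization produced by levcromakalim 10 μM (reference KATP opener). Mean with SEM.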

Data set [4] in a line: Activation of KATP channel in HASMC assessed as membrane hyperpolarization at 1 mM using DiBac4(3) dye by spectrofluorimetric analysis relative to LCRK. The note with it: Homo sapiens. A digest of the protocol:
as §2

Data set [5] can be described thus: Induction of H2S release in Tyrode buffer in presence of Wistar rat endothelium-denuded thoracic aortic ring. It counts as functional. The conditions noted are these: TDE = time-dependent effect. A digest of the protocol:
as §1

Consider `NC(=S)c1ccc(O)cc1`, for which the Activity in data set [1] was 0.24 µM; in data set [2], “Active”; in the data set on Rattus norvegicus, 89%; in data set [3], “Dose-dependent effect”; in data set [4], 79%; in data set [5], “tde”. In addition, the inhibition result in the data set on Aorta was “Active”.

`[Na+].[SH-]` [SODIUM HYDROSULFIDE]: the Activity in the data set on Rattus norvegicus turned out to be 91%; in data set [4], 52%. The inhibition result with Aorta is “Active”.
